Reference: ChEMBL document CHEMBL1129480, “Design and synthesis of 1-aminocycloalkane-1-carboxylic acid-substituted deltorphin analogues: unique delta and mu opioid activity in modified peptides” (J Med Chem, 1996)
Square brackets hold non-standard residues; d marks the D form. Peptide text beside a SMILES is read from it. Ac6c = NC1(C(=O)O)CCCCC1; Ac5c = NC1(C(=O)O)CCCC1; Ac3c = NC1(C(=O)O)CC1

Assays:
Mu-type opioid receptor [1] = target: Mu-type opioid receptor (Rattus norvegicus, UniProt P33535); assay: Displacement of [3H]DAGO (1.28 nM) from Opioid receptor mu 1
Mu-type opioid receptor (Rattus norvegicus, UniProt P33535), sequence (P33535 whole entry): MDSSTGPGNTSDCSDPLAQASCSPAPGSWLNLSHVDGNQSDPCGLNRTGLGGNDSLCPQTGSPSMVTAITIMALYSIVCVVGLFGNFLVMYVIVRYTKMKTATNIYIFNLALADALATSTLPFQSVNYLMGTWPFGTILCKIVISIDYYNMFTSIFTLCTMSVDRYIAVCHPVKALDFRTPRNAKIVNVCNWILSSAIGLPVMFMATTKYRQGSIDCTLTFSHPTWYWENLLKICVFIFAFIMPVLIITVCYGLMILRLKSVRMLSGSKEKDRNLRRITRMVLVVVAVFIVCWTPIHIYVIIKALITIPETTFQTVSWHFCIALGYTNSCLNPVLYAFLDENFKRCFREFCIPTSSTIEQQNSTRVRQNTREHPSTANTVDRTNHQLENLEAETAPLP
Summary of the method: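 Rat brain synaptosomal membranes, preincubated, in 50 mM HEPES pH 7.5, 5 mM MgCl2, glycerol, protease inhibitors with [3H]DAGO for 120 min at 22-23 °C. Baseline set with 2 µM unlabeled peptide. Filtration, washes with ice-cold buffer containing 0.01% BSA or lactalbumin. Duplicates over 6-14 concentrations spanning 1000-fold, or triplicates with 25-35 concentrations fitted to one- or two-site models. Ki from IC50 by Cheng-Prusoff.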

[2] = target: Delta-type opioid receptor (Mus musculus, UniProt P32300); assay: Inhibitory activity against Opioid receptor delta 1 of mouse vas deferens (MVD); assay type: tissue-based
Delta-type opioid receptor (Mus musculus, UniProt P32300), sequence (P32300 whole entry): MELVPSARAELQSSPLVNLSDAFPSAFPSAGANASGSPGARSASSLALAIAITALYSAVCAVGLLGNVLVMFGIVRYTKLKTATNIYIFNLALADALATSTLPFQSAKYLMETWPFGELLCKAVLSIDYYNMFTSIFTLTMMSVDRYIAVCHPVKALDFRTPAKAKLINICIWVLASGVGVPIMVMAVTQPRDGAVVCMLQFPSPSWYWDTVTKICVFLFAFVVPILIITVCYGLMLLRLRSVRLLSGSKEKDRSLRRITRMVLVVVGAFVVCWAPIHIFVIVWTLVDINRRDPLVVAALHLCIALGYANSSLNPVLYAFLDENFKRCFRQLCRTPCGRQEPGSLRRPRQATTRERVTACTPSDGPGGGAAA

[3] = target: Delta-type opioid receptor (Rattus norvegicus, UniProt P33533); assay: Displacement of [3H]DPDPE (0.63 nM) from Opioid receptor delta 1
Delta-type opioid receptor (Rattus norvegicus, UniProt P33533), sequence (P33533 whole entry): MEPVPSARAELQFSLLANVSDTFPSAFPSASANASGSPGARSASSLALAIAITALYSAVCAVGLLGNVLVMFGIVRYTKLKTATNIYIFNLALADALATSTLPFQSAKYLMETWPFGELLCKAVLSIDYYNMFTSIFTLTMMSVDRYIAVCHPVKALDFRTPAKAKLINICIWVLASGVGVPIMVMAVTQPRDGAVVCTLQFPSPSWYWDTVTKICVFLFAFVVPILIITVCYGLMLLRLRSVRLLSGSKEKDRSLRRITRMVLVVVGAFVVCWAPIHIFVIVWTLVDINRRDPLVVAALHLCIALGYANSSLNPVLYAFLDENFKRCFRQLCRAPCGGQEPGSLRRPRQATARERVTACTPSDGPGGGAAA
Summary of the method: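 Rat brain synaptosomal membranes, preincubated, incubated with [3H]DPDPE in 50 mM HEPES pH 7.5, 5 mM MgCl2, glycerol, protease inhibitors, 120 min at 22-23 °C. Nonspecific baseline from 2 µM unlabeled peptide. Filtered, washed with ice-cold buffer plus 0.01% BSA or lactalbumin. Duplicates, 6-14 concentrations over 1000-fold, or triplicates with 25-35 concentrations for one/two-site fits. Ki via Cheng-Prusoff.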

Mu-type opioid receptor [4] = target: Mu-type opioid receptor (Cavia porcellus, UniProt P97266); assay: Compound was evaluated for its inhibitory activity towards Opioid receptor mu 1 of guinea pig ileum (GPI); assay type: tissue-based
Mu-type opioid receptor (Cavia porcellus, UniProt P97266), sequence (P97266 whole entry): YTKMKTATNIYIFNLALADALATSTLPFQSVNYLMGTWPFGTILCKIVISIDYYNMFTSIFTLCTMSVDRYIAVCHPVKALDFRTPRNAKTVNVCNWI
Summary of the method: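 Guinea pig ileum segment (2-3 cm) in 20 mL organ bath with 70 µM hexamethonium bromide and 0.125 µM mepyramine maleate, 95% O2/5% CO2, 36 °C. Transmural stimulation, 0.5 ms square pulses at 0.1 Hz, 1.5× maximal-twitch voltage (~30 V). Dose-response curves against reference agonists (dermorphin or morphine). IC50 as mean ± SE of four independent experiments.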

Structure (SMILES)	Ki (Mu-type opioid receptor [1])	IC50 [2]	Ki [3]	IC50 (Mu-type opioid receptor [4])
CC(C)[C@H](NC(=O)[C@@H](NC(=O)C1(NC(=O)[C@H](Cc2ccccc2)NC(=O)[C@H](C)NC(=O)[C@@H](N)Cc2ccc(O)cc2)CC1)C(C)C)C(=O)NCC(N)=O (H-YAF[Ac3c]VVG-NH2)	0.27 nM	0.43 nM	0.054 nM	15 nM
CC(C)[C@H](NC(=O)[C@@H](NC(=O)C1(NC(=O)[C@H](Cc2ccccc2)NC(=O)[C@H](C)NC(=O)[C@@H](N)Cc2ccc(O)cc2)CCCC1)C(C)C)C(=O)NCC(N)=O (H-YAF[Ac5c]VVG-NH2)	0.58 nM	0.19 nM	0.054 nM	140 nM
CC(C)[C@H](NC(=O)[C@@H](NC(=O)C1(NC(=O)[C@H](Cc2ccccc2)NC(=O)[C@H](C)NC(=O)[C@@H](N)Cc2ccc(O)cc2)CCCCC1)C(C)C)C(=O)NCC(N)=O (H-YAF[Ac6c]VVG-NH2)	2.45 nM	0.52 nM	0.045 nM	558 nM
CC(C)[C@H](NC(=O)[C@H](CC(=O)O)NC(=O)C1(NC(=O)[C@H](C)NC(=O)[C@@H](N)Cc2ccc(O)cc2)CC1)C(=O)N[C@H](C(=O)NCC(N)=O)C(C)C (H-YA[Ac3c]DVVG-NH2)	10200 nM	458 nM	19 nM	> 10000 nM
CC(C)[C@H](NC(=O)[C@H](CC(=O)O)NC(=O)C1(NC(=O)[C@H](C)NC(=O)[C@@H](N)Cc2ccc(O)cc2)CCCC1)C(=O)N[C@H](C(=O)NCC(N)=O)C(C)C (H-YA[Ac5c]DVVG-NH2)	6820 nM	1640 nM	15.4 nM	> 10000 nM
CC(C)[C@H](NC(=O)[C@H](CC(=O)O)NC(=O)C1(NC(=O)[C@H](C)NC(=O)[C@@H](N)Cc2ccc(O)cc2)CCCCC1)C(=O)N[C@H](C(=O)NCC(N)=O)C(C)C (H-YA[Ac6c]DVVG-NH2)	5460 nM	540 nM	3.28 nM	> 10000 nM
CC(C)[C@H](NC(=O)[C@H](CC(=O)O)NC(=O)C1(NC(=O)[C@@H](N)Cc2ccc(O)cc2)CCCCC1)C(=O)N[C@H](C(=O)NCC(N)=O)C(C)C (H-Y[Ac6c]DVVG-NH2)	441000 nM		5260 nM	
CC(C)[C@H](NC(=O)[C@H](CC(=O)O)NC(=O)[C@H](Cc1ccccc1)NC(=O)C1(NC(=O)[C@@H](N)Cc2ccc(O)cc2)CCCCC1)C(=O)N[C@H](C(=O)NCC(N)=O)C(C)C (H-Y[Ac6c]FDVVG-NH2)	3110 nM		2.48 nM	
CC(C)[C@H](NC(=O)[C@H](CC(=O)O)NC(=O)C1(NC(=O)C2(NC(=O)[C@@H](N)Cc3ccc(O)cc3)CCCCC2)CCCCC1)C(=O)N[C@H](C(=O)NCC(N)=O)C(C)C (H-Y[Ac6c][Ac6c]DVVG-NH2)	14800 nM		87.8 nM	
CC(C)[C@H](NC(=O)[C@H](CC(=O)O)NC(=O)[C@H](Cc1ccccc1)NC(=O)[C@@H](C)NC(=O)[C@@H](N)Cc1ccc(O)cc1)C(=O)N[C@H](C(=O)NCC(N)=O)C(C)C [DELTORPHIN C]	147 nM		0.15 nM	337 nM
